Assay results gathered from unrelated publications.
Lines come from different studies, so protocols differ.
Target: Ephrin type-A receptor 6 (EPHA6, Homo sapiens, UniProt Q9UF33)
Sequence (Q9UF33 23-1036, as in one of the studies): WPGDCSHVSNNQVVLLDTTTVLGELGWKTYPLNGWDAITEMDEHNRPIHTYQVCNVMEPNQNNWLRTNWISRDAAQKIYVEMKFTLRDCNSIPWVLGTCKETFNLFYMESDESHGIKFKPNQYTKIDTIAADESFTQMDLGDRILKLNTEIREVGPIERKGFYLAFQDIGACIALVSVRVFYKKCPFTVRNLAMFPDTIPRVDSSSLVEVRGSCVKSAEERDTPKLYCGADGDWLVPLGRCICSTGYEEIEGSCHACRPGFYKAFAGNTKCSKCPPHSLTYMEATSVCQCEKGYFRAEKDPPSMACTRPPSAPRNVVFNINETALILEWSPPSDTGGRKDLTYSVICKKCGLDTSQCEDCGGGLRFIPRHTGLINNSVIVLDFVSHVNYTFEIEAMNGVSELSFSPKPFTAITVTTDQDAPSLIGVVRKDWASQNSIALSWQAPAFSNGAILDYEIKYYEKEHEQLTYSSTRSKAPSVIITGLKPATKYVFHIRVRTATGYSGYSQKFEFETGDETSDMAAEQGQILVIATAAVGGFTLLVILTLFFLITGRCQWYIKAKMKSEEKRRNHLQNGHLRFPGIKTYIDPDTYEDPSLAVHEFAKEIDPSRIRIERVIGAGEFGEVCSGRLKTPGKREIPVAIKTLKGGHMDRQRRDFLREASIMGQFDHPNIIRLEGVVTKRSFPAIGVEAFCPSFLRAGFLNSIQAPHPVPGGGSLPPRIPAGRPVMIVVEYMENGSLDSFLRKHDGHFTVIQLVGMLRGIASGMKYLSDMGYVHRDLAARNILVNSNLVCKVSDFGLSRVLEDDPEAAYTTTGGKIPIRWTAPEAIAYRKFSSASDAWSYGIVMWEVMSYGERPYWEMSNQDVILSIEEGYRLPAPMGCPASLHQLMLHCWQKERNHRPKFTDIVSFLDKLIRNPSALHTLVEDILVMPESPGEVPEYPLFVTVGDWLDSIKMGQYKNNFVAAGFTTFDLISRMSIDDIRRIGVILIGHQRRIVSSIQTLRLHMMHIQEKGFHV

O=C(NCCCN1CCOCC1)c1ccc(Nc2nccc(-c3cc4ccccc4s3)n2)cc1
remaining binding (binding; competition with immobilised ligand; 1 µM): 97%

CNC(=O)Nc1ccc2c(c1)[C@@]1(CC2)OC(=O)N(CC(=O)N(Cc2ccc(F)cc2)[C@@H](C)C(F)(F)F)C1=O
remaining binding (cell-free assay; competition with immobilised ligand; 1 µM): 91%

Nc1ncc2c(n1)-c1c([nH]c3ccc(C#CC4CC4)cc13)CCCC2
remaining binding (binding; competition with immobilised ligand; 1 µM): 100%

F[C@@H]1CCN(c2nccc(-c3cnn4ncccc34)n2)C1
remaining binding (binding; 1 µM): 80%

CC(=O)N1CCC(c2ccc(C(=O)NC3=NCCN3)cc2C(F)(F)F)CC1
remaining binding (cell-free assay; competition with immobilised ligand; 1 µM): 98%

C=CC(=O)N1CCC(C(=O)NCC(=O)N2CCN(c3nc(-c4cnc(N)nc4C(F)F)nc(N4CCOCC4)n3)CC2)CC1
remaining binding (binding; competition with immobilised ligand; 1 µM): 100%

COc1ccnn2ncc(-c3ccnc(N(C)C)n3)c12
remaining binding (binding; 1 µM): 67%

CNCc1ccccc1-c1csc([C@H](C)Nc2nc(C)nc3cc(OC)c(OC)cc23)c1
remaining binding (cell-free assay; competition with immobilised ligand; 1 µM): 100%

FC(F)(F)Oc1cccc(-c2cnc3ccc(-c4ccncc4)nn23)c1
remaining binding (cell-free assay; competition with immobilised ligand; 5 µM): 93%

O=C(c1ccc(Nc2ncc(Cl)c(-c3ccc(Cl)s3)n2)cc1)N1CCC(N2CCCC2)CC1
remaining binding (binding; competition with immobilised ligand; 1 µM): 51%

C[C@@H]1CCN(c2nccc(-c3cnn4ncccc34)n2)C1
remaining binding (binding; 1 µM): 100%

O=C(Nc1c[nH]nc1C(=O)NC1CCNCC1)c1cc(F)cc(F)c1
remaining binding (binding; competition with immobilised ligand; 1 µM): 100%

Cc1nc(Cc2cccc(C(F)(F)F)c2)sc1-c1ccc(C(N)=O)nc1
remaining binding (cell-free assay; competition with immobilised ligand; 1 µM): 96%

COc1cnc(Nc2cccc(S(N)(=O)=O)c2)nc1N1CCN(c2ccccc2)C(=O)C1
remaining binding (binding; competition with immobilised ligand; 1 µM): 100%

CN(C)c1ncc(F)c(-c2cnn3ncccc23)n1
remaining binding (binding; 1 µM): 82%

Cc1cnc(Nc2ccc(C(=O)N3CCC(N4CCCC4)CC3)cc2)nc1-c1cc2ccccc2s1
remaining binding (binding; competition with immobilised ligand; 1 µM): 65%

CN(CCCC(F)(F)F)c1nccc(-c2cnn3ncccc23)n1
remaining binding (binding; 1 µM): 89%

Cn1nc(C(=O)NCc2ccc(C(=O)O)cc2)cc1-c1ccc2[nH]ccc2c1
remaining binding (cell-free assay; competition with immobilised ligand; 0.1 µM): 100%

CC1CCCN1c1nccc(-c2cnn3ncccc23)n1 (stereo not drawn)
remaining binding (binding; 1 µM): 94%

CNC(=O)[C@@H]1CC[C@@H](n2c(-c3ccc4cnccc4c3)nc3ccc(C(=O)NCc4cccc(C(N)=O)c4)cc32)C1
remaining binding (binding; competition with immobilised ligand; 1 µM): 100%

CO[C@@H](C)c1c(Nc2ccc([C@H](N(C)C(=O)C3CCS(=O)(=O)CC3)C(F)(F)F)cc2)cnc2cc(Cl)nn12
remaining binding (cell-free assay; competition with immobilised ligand; 1 µM): 100%
